# Bioassay records as filed in PubChem BioAssay.
# Shown are actives, neighbours in structure and some others; about 2.1% of the full set was active somewhere.
# ERp5 inh: inhibitors of ERp5-driven insulin aggregation, primary screen, biochemical, turbidity, absorbance 650 nm, single point. Protein disulfide-isomerase A6 (Homo sapiens), Q15084. inhibition, % at 9.99 µM. 90 min. 0.05% of 350,000 active;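 active means mean replicate inhibition above about 25%, with every replicate also reaching it, limit read from the data, passing the limit was not always enough; inconclusive means only one of those two criteria met; inactive means neither criterion met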
# FGF22 binding: binders of human FGF22 protein, primary screen, FGF22 synaptogenesis inhibitor project, biophysical, thermal shift, single point; Fibroblast growth factor 22 (Homo sapiens), Q9HCT0; recombinant FGF22 thermal shift, SYPRO orange fluorescence; percent of sucrose octasulfate shift, DMSO zero; activity (Tm shift, normalised), % at 9.99 µM; 1.5% of 340,000 active;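 active means mean Tm shift, scaled 0 neutral to 100 positive control, at about 1.3% or above, every replicate too, limit read from the data; inconclusive means no clear call, values can overlap the other calls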
# ARNT-TACC3 inh: disruptors of ARNT/TACC3 protein interaction, primary screen, biochemical, AlphaScreen, single concentration | AlphaScreen His-ARNT PAS-B/GST-TACC3 binding, luminescence; TACC3 fragment carries E629A point mutation | 0.66% of 390,000 active | Transforming acidic coiled-coil-containing protein 3 (Homo sapiens), Q9Y6A5 | inhibition, % at 9.99 µM;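 active means mean inhibition of replicates at least 50% and at least half of replicates each reaching 50%; inconclusive means half or more replicates reach 50% but mean below 50%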;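 further: 0% = complete ARNT plus TACC3 wells and 100% = ARNT alone without TACC3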
# AF4-AF9 inh: inhibitors of AF4 peptide binding to AF9, primary screen, biochemical, AlphaScreen, biotin-AF4 peptide, FLAG-AF9, single point; 0.47% of 350,000 active; inhibition, % at 10 µM; Protein AF-9 (Homo sapiens), P42568;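 active means every replicate reaching a set inhibition limit, whatever the replicate mean, cut at about 25% in these data; inconclusive means mean inhibition reaches that limit but some replicates miss it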;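 further: 0% = plate neutral control median and 100% = total signal loss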
# Target sequence (P42568 whole entry, looked up): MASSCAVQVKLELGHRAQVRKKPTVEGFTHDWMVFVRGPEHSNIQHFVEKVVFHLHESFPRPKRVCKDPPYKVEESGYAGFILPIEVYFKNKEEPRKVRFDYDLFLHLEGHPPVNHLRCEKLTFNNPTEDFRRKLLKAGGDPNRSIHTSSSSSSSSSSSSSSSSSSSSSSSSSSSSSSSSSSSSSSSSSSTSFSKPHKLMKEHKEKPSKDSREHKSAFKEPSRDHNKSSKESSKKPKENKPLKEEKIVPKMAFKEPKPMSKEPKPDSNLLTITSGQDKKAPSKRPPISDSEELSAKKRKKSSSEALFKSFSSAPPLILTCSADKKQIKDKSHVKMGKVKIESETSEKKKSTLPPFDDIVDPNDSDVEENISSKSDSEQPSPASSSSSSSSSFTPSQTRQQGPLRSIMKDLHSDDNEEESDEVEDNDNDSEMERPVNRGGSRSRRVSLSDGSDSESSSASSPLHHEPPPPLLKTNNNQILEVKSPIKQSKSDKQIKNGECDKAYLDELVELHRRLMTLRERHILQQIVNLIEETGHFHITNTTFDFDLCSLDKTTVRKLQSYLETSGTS
# FN deposition inh: inhibitors of fibronectin matrix deposition, primary screen, AH1F cells, Alexa488-fibronectin fluorescence, plate reader; AH1F fibroblasts, overnight; inhibition, % at 12.6 µM; 0.086% of 350,000 active; AID 743247, 2014;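 active means mean inhibition across replicates of 30% or more, regardless of how many single replicates reach that level; inconclusive means mean under 30% yet at least half of replicates reach 30%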;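 further: positive control wells lacked labelled fibronectin entirely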
#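 Measured by – fluorescence 485/525 nm · System – AH1F fibroblast monolayer, labelled fibronectin deposition · Amount – 10000 cells per well · Buffer or medium – serum-reduced DMEM (2% serum) · Doses – single dose, pinned · Also added – fluorescent fibronectin at 24 nM final · Schedule – 1 h cell attachment, overnight exposure to compound and label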
# PDI turbidity: inhibitors of human PDI, primary screen, biochemical, turbidity, single point, plate reader | 0.052% of 350,000 active | PDI insulin aggregation turbidity, A650, 90 min | inhibition, % at 10 µM;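 active means mean inhibition across replicates of 30% or more, whatever share of single replicates reach that level; inconclusive means mean inhibition below 30% while every single replicate reaches 30%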
# * marks the source's active call; other numbers are inactive results; ? = inconclusive; . = no result given; + = active, no number; ! = a repeat was not active.
SMILES,ERp5 inh,FGF22 binding,ARNT-TACC3 inh,AF4-AF9 inh,FN deposition inh,PDI turbidity
COc1ccc2[nH]cc(CCNC(=O)Cn3cc(C)c(=O)[nH]c3=O)c2c1,0,43*,1,2,5,17
C[C@H](CO)N1C[C@H](C)[C@@H](CN(C)C(=O)C2CCC2)Oc2ncc(C#CC3CCCC3)cc2C1=O,5,0,2,-4,.,.
C/C(=N\NC(=S)Nc1cccc(C)c1)c1ccco1,-4,42,13,36*,3,0
CCOc1cc(NC(=S)NCCc2ccccc2)c(OCC)cc1NC(C)=O,1,43*,0,-2,3,-8
O=C1C=C(O)c2[nH]c(=O)ccc2C1=O,7,-1,36*,-1,-6,3
CCOc1cccc(C(=O)Nc2ccc(N(CC)CC)cc2)c1,.,.,14,.,30*,1
O=C(Nc1ccccc1)N[C@@H]1CC[C@H](CCn2cc(C3(O)CCCC3)nn2)O[C@H]1CO,2,0,-1,1,0,.
C[C@@H]1CCCCO[C@H](CN(C)CC2CCCCC2)[C@H](C)CN([C@H](C)CO)C(=O)c2cc(NC(=O)Nc3ccc4c(c3)OCO4)ccc2O1,-8,0,29,-17,.,.
CN1CCN(Cc2nc3ccccc3c(=O)n2Cc2nc(-c3cccc([N+](=O)[O-])c3)cs2)CC1,-1,0,.,6,-8,14
Nc1c(C(=O)OCC(=O)NCc2ccccc2)[nH]c(=O)[nH]c1=O,1,0,4,38*,-8,4
C[C@@H]1CN([C@@H](C)CO)C(=O)c2cc(Br)cnc2O[C@H]1CN(C)Cc1cccc(F)c1,37*!,0,-7,-1,8,.
O=C(O)COc1ccc(/C=N/NC(=O)COc2nsnc2N2CCOCC2)cc1,-1,0,-8,-7,11,0
COc1n[nH]c(C(=O)Nc2nc3ccccc3s2)c1[N+](=O)[O-],-6,44*,3,-9,-10,3
CCC(CC)NC(=O)COC(=O)CCC(=O)c1cccs1,-5,43*,.,-2,9,-3
CC(C(=O)NC1C(=O)N2C(C(=O)O)=C(CSc3nnnn3C)CSC12)n1cc(Cl)cn1 (stereo not given),-1,43*,0,-20,10,2
Cc1cc(C(=O)NNC(=S)NC(=O)/C=C/c2ccccc2Cl)n[nH]1,1,.,62*,.,6,0
O=C(N[C@H]1CC[C@@H](CCNS(=O)(=O)Cc2ccccc2)O[C@H]1CO)c1ccc2c(c1)OCO2,3,0,2,0,0,.
C[C@@]12C(=O)OC(=O)[C@]1(C)C1CCC2O1,6,0,-4,-3,41*,-6
CC(Nc1ccccc1N1CCCCC1)C(=O)N1CCc2ccccc21 (stereo not given),2,43*,6,?,1,1
C[C@@H]1CN([C@@H](C)CO)C(=O)Cc2cc(NC(=O)CCN3CCOCC3)ccc2O[C@H]1CN(C)CC1CCCCC1,8,0,-3,8,.,.
N#C[C@@H]1[C@@H](c2ccccc2C2=CCCCC2)[C@H](CO)N1C(=O)NC1CCCCC1,4,.,.,-1,-7,.
O=C(/C=C/c1ccc(OCCCF)cc1)Nc1ccnc(-c2ccncc2)n1,1,0,-7,0,3,-1
CC1(C(O)(C#CC[N+]2(C)CCCCC2)c2ccccc2)CCCC1 (stereo not given),5,0,-4,-1,-4,-9
C[C@@H]1CN([C@H](C)CO)C(=O)c2cc(C3=CCCCC3)cnc2O[C@H]1CN(C)C(=O)Cc1cccnc1,-8,0,+,-1,-9,.
CCCC#Cc1cnc2c(c1)C(=O)N([C@@H](C)CO)C[C@H](C)[C@@H](CN(C)C)O2,-2,0,17,-4,-7,.
C[C@H]1CN([C@@H](C)CO)C(=O)c2cc(NC(=O)Nc3ccc4c(c3)OCO4)ccc2O[C@@H]1CN(C)Cc1ccc(C(=O)O)cc1,-4,0,-8,-1,.,.
CCC(=O)N(C)C[C@@H]1Oc2cc(-c3ccc(C#N)cc3)ccc2S(=O)(=O)N([C@H](C)CO)C[C@@H]1C,.,0,-7,-4,3,.
C[C@H](CO)N1C[C@H](C)[C@H](CN(C)C(=O)Nc2ccc3c(c2)OCO3)Oc2ccc(NS(=O)(=O)c3ccc(Cl)cc3)cc2C1=O,-6,-1,-3,5,.,.
O=C(Nc1ccncc1)C1CCN(S(=O)(=O)c2cccc(C(F)(F)F)c2)CC1,27*,0,12,12,-8,0
